Test results taken from ChEMBL document CHEMBL3286320, “Design, Synthesis, and Optimization of Balanced Dual NK1/NK3 Receptor Antagonists” (ACS Med Chem Lett, 2014).

How the values were obtained:
Neuromedin-K receptor = target: T1, Neuromedin-K receptor (Homo sapiens, UniProt P29371); assay: Displacement of [3H]-SR142801 from human NK3 receptor expressed in recombinant CHO cells; format: cell-based
T1 sequence (P29371 whole entry): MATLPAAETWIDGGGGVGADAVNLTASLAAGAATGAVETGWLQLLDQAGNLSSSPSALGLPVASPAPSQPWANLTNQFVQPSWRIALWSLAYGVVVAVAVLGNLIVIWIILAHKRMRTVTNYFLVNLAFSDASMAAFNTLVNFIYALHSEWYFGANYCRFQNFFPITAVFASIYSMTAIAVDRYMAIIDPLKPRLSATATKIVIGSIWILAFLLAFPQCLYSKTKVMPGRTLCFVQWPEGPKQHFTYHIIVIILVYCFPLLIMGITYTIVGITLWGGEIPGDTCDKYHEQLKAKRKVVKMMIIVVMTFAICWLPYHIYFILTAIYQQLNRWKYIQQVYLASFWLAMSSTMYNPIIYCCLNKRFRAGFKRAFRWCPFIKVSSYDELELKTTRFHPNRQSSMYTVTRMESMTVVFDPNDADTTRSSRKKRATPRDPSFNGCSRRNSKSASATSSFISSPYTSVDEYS
Procedure, shortened: (§1)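 Radioligand binding on membranes: NK1 on membranes from U-373MG cells, which express the receptor endogenously; NK3 on membranes from CHO cells stably expressing the recombinant human receptor.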

Substance-P receptor = Substance-P receptor (Homo sapiens, UniProt P25103); assay: Displacement of [125I]-Bolton Hunter-substance P from human NK1 receptor expressed in human U373MG cells; format: cell-based, U-373MG ATCC; procedure, shortened: as §1
Sequence of Substance-P receptor (P25103 whole entry): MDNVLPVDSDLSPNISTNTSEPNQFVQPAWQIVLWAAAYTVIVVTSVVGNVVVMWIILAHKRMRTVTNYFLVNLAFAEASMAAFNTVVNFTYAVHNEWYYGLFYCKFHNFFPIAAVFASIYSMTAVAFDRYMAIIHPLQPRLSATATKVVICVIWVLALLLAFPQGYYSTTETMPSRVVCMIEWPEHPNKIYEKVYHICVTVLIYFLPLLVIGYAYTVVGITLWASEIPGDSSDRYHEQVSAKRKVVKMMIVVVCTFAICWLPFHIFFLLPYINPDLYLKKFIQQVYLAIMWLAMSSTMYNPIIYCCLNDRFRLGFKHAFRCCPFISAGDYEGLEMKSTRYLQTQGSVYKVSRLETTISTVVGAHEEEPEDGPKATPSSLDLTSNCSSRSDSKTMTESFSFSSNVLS

SMILES | Ki (Neuromedin-K receptor) [nM] | Ki (Substance-P receptor) [nM]
CNCCNC(=O)[C@@H](Cc1ccccc1)NC(=O)[C@](C)(CCN1CCC2(CC1)OC(=O)N(C)c1ccc(F)cc12)c1ccc(Cl)c(Cl)c1 | 20 | 15.8
CN1C(=O)OC2(CCN(CC[C@](C)(C(=O)N[C@@H](Cc3ccccc3)C(=O)NCCN)c3ccc(Cl)c(Cl)c3)CC2)c2cc(F)ccc21 | 10000 | 398
CN1C(=O)OC2(CCN(CC[C@@](C)(C(=O)N[C@@H](Cc3ccccc3)C(=O)NCCN)c3ccc(Cl)c(Cl)c3)CC2)c2cc(F)ccc21 | 63.1 | 126
CN1C(=O)OC2(CCN(CC[C@@](C)(C(=O)N(C)[C@H](Cc3ccccc3)C(=O)NCCN)c3ccc(Cl)c(Cl)c3)CC2)c2cc(F)ccc21 | 7.94 | 2.51
CN1C(=O)OC2(CCN(CC[C@@](C)(C(=O)N(C)[C@H](Cc3ccccc3)C(=O)NCCCN)c3ccc(Cl)c(Cl)c3)CC2)c2cc(F)ccc21 | 25.1 | 3.98
CN1C(=O)OC2(CCN(CC[C@@](C)(C(=O)N[C@H](C(=O)NCCN)c3ccccc3)c3ccc(Cl)c(Cl)c3)CC2)c2cc(F)ccc21 | 39.8 | 251
CN1C(=O)OC2(CCN(CC[C@@](C)(C(=O)N[C@H](Cc3ccccc3)C(=O)NCCN)c3ccc(Cl)c(Cl)c3)CC2)c2cc(F)ccc21 | 50.1 | 20
CN1C(=O)OC2(CCN(CC[C@H](C(=O)N(C)[C@@H](Cc3ccccc3)C(=O)NCCN)c3ccc(Cl)c(Cl)c3)CC2)c2cc(F)ccc21 | 1260 | 200
CN(C)CCNC(=O)[C@@H](Cc1ccccc1)NC(=O)[C@](C)(CCN1CCC2(CC1)OC(=O)N(C)c1ccc(F)cc12)c1ccc(Cl)c(Cl)c1 | 31.6 | 39.8
CN1C(=O)OC2(CCN(CC[C@@H](C(=O)N(C)[C@@H](Cc3ccccc3)C(=O)NCCN)c3ccc(Cl)c(Cl)c3)CC2)c2cc(F)ccc21 (mixture of isomers) | 1580 | 126
CN1C(=O)OC2(CCN(CC[C@](C)(C(=O)N[C@H](Cc3ccccc3)C(=O)NCCN)c3ccc(Cl)c(Cl)c3)CC2)c2cc(F)ccc21 | 2000 | 631
CN1C(=O)OC2(CCN(CCC[C@H](C(=O)N(C)[C@@H](Cc3ccccc3)C(=O)NCCN)c3ccc(Cl)c(Cl)c3)CC2)c2cc(F)ccc21 | 6310 | 398
CN1C(=O)OC2(CCN(CCC[C@@](C)(C(=O)N[C@H](Cc3ccccc3)C(=O)NCCO)c3ccc(Cl)c(Cl)c3)CC2)c2cc(F)ccc21 | 126 | 15.8
CN1C(=O)OC2(CCN(CCC[C@@](C)(C(=O)N[C@H](C(=O)NCCN)c3ccccc3)c3ccc(Cl)c(Cl)c3)CC2)c2cc(F)ccc21 | 794 | 316
CN1C(=O)OC2(CCN(CCC[C@@H](C(=O)N(C)[C@@H](Cc3ccccc3)C(=O)NCCN)c3ccc(Cl)c(Cl)c3)CC2)c2cc(F)ccc21 | 3980 | 50.1
CN(C)CCNC(=O)[C@@H](Cc1ccccc1)NC(=O)[C@](C)(CCCN1CCC2(CC1)OC(=O)N(C)c1ccc(F)cc12)c1ccc(Cl)c(Cl)c1 | 1000 | 20
CN1C(=O)OC2(CCN(CC[C@@H](C(=O)N(C)[C@H](C(=O)NCCN)c3ccccc3)c3ccc(Cl)c(Cl)c3)CC2)c2cc(F)ccc21 (racemic) | 2510 | 631
CN1C(=O)OC2(CCN(CC[C@@](C)(C(=O)N[C@H](Cc3ccccc3)C(=O)NCCO)c3ccc(Cl)c(Cl)c3)CC2)c2cc(F)ccc21 | 2.51 | 31.6
CN1C(=O)OC2(CCN(CCC[C@@](C)(C(=O)N[C@H](Cc3ccccc3)C(=O)NCCN)c3ccc(Cl)c(Cl)c3)CC2)c2cc(F)ccc21 | 1580 | 63.1
